High-throughput results from PubChem.
Only some compounds are listed: those with a hit (about 3.1% of all), similar ones and a draw of the others.
Myeloid diff 2 – promotes myeloid progenitor differentiation | ER-HoxA9 myeloid progenitors, lysozyme-GFP differentiation, flow cytometry | calls only at 10 µM | hit rate 1% among 360,000 | AID 624256;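 active = normalized GFP-positive differentiation at or above the plate's own cutoff, the solvent-only control mean plus 3 SD; inconclusive = no clear call, values can overlap the other calls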;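 note: cells exposed to compound for four days before flow analysis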
PP5 primary – blocks human protein phosphatase 5 activity; P53041; purified PP5c, OMFP substrate fluorescence; inhibition, % at 6.7 µM; hit rate 0.18% among 320,000;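 active = inhibition above the campaign's mean inhibition across all tested compounds plus 3 SD, cut at about 9.5% in these data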
HCV core dimer – HCV core protein dimerization inhibition; inhibition, % at 5 µM; hit rate 0.33% among 300,000; TR-FRET GST/Flag-core106 dimerization, 1536-well; AID 1899;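 active = inhibition above the mean of all tested compounds plus 3 SD, set per screening campaign, cut at about 45% in these data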
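Material: GST/Flag-tagged HCV core106 proteins. Incubation: 4 h, 22.5 °C incubation. Read-out basis: inhibition (%) from 671 over 617 nm ratio. Measured by: TR-FRET, excitation 340 nm, emission 617 and 671 nm.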
NadD inh – NadD (S. aureus) enzyme inhibition; inhibition, % at 20 µM; hit rate 0.78% among 360,000; AID 602399; purified NadD enzyme, colorimetric absorbance read-out; in the data active = inhibition above about 26%
PP1 inh – counter-screen for PP5 inhibitors: inhibitors of human PP1-alpha | P62136 | purified PP1alpha, OMFP fluorescence | inhibition, % at 6.7 µM | hit rate 0.9% among 320,000;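 active = inhibition above the mean inhibition of all tested compounds plus 3 SD, computed separately for each screening campaign, cut at about 15% in these data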
Target sequence (P62136 whole entry, looked up): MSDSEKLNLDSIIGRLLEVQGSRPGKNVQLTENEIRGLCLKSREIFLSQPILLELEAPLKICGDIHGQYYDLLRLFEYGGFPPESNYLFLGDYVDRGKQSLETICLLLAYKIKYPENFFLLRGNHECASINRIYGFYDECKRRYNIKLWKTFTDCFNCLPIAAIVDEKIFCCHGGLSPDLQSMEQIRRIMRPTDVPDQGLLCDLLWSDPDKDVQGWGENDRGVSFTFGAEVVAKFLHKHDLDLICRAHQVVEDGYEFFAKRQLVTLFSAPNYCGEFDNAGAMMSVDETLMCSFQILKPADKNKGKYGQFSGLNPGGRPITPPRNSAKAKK
CTSL1 counter – cathepsin L1 inhibition, PFM18AAP counter-screen | recombinant F. hepatica cathepsin L1, Z-Leu-Arg-MCA fluorescence | inhibition, % at 5.96 µM | hit rate 0.49% among 300,000;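 active = inhibition above the mean of all tested compounds plus 3 SD, set per screening campaign, cut at about 17% in these data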
Numbers stand for hits; ! = not active in a repeat.

COc1cc(/C=C/C(=O)c2c(O)n(CCc3ccccc3)c(=O)[nH]c2=O)ccc1O was read as Myeloid diff 2 active, PP5 primary inactive, HCV core dimer inactive, NadD inh inactive, PP1 inh inactive and CTSL1 counter inactive.
Cc1[nH]nc2ccc(-c3cncc(OC[C@@H](N)Cc4c[nH]c5ccccc45)c3)cc12 was read as Myeloid diff 2 inconclusive and NadD inh inactive.
Screening CCOc1ccc(NC2=NCCCS2)cc1 returned Myeloid diff 2 inactive, PP5 primary inactive, HCV core dimer inactive, NadD inh inactive, PP1 inh inactive and CTSL1 counter inactive.
Screening C[C@]12C[C@@H](O)[C@H](O)CC1=CCC1C2CC[C@@]2(C)C1CC[C@@H]2O (stereo partly specified) returned Myeloid diff 2 inactive and NadD inh inactive.
`COc1ccc(C(=O)N/N=C/C23CC[C@@H](O)CC2(O)CC[C@@H]2[C@@H]3CCC3(C)C(C4=CC(=O)OC4)CCC23O)cc1` (stereo partly specified) gave Myeloid diff 2 active, PP5 primary inactive, HCV core dimer inactive, NadD inh inactive, PP1 inh inactive and CTSL1 counter inactive.
`CN1CCCN(c2ccc([N+](=O)[O-])nc2)CC1` gave Myeloid diff 2 inconclusive, PP5 primary inactive, HCV core dimer inactive, NadD inh inactive, PP1 inh inactive and CTSL1 counter inactive.
CN1CC=C(c2c[nH]c3ccccc23)CC1 was read as Myeloid diff 2 active, PP5 primary inactive, HCV core dimer inactive, NadD inh inactive, PP1 inh inactive and CTSL1 counter inactive.
CC(=O)O[C@@H]1CC[C@]2(C)C3CC[C@]4(C)C(=O)[C@H](O)CC4C3[C@@H](OC(C)=O)C[C@H]2C1 (stereo partly specified) was read as Myeloid diff 2 inactive and NadD inh inactive.
For COC(=O)C1=C(c2ccc(C(C)=O)cc2)C[C@@H]2CC[C@H]1N2C(=O)N1CCC(O)(c2ccc(Cl)cc2)CC1 the results were Myeloid diff 2 inactive, PP5 primary inactive, NadD inh inactive and PP1 inh inactive.
Screening COC(=O)C1=C(c2c(C)noc2C)C[C@@H]2CC[C@H]1N2C(=O)NCc1ccco1 returned Myeloid diff 2 inactive, PP5 primary inactive, NadD inh inactive and PP1 inh inactive.
NC(N)=Nc1ccc2[nH]c3c(c2c1)C[C@@]1(O)[C@H]2Cc4ccc(O)c5c4[C@@]1(CCN2CC1CC1)[C@H]3O5 was read as Myeloid diff 2 inactive, PP5 primary inactive, HCV core dimer inactive, NadD inh inactive, PP1 inh inactive and CTSL1 counter inactive.
CCOc1cc(C=C2C(=O)NC(=S)NC2=O)ccc1O was read as Myeloid diff 2 inconclusive and NadD inh inactive.
Screening CCOc1cccc(N2C(=O)/C(=C/c3ccco3)C(=O)NC2=S)c1 returned Myeloid diff 2 inactive, PP5 primary inactive, HCV core dimer 61, NadD inh inactive, PP1 inh inactive and CTSL1 counter inactive.
`COC(=O)C(O)(c1c[nH]c2ccccc12)C(F)(F)F` (stereo unspecified) gave Myeloid diff 2 inactive, PP5 primary inactive, HCV core dimer inactive, NadD inh inactive, PP1 inh inactive and CTSL1 counter inactive.
O=C(Nc1cccc(Br)c1)c1c(O)c2c(n(Cc3ccccc3)c1=O)CCCC2 was read as Myeloid diff 2 active, PP5 primary inactive, HCV core dimer inactive, NadD inh inactive, PP1 inh inactive and CTSL1 counter inactive.
CCC(=C(c1ccccc1)c1ccc(OCCN(C)C)cc1)c1ccccc1 was read as Myeloid diff 2 inactive and NadD inh inactive.
`Cc1cccc(N2C(=O)NC(=O)/C(=C/c3ccc(-c4ccc(C(=O)O)c(Cl)c4)o3)C2=O)c1` gave PP5 primary inactive, HCV core dimer inactive, PP1 inh inactive and CTSL1 counter inactive.
`CC(NC(=O)N1CC1(C)C)c1ccccc1` (stereo unspecified) gave Myeloid diff 2 inactive and NadD inh inactive.
Screening CC/C(=C(\c1ccccc1)c1ccc(OCCN(C)C)cc1)c1ccccc1 returned Myeloid diff 2 inactive, PP5 primary inactive, HCV core dimer inactive, NadD inh inactive, PP1 inh 17! and CTSL1 counter inactive.
Screening O=c1[nH]c(=S)n(C2CC2)c(O)c1C=NCCc1ccccc1 returned PP5 primary inactive, HCV core dimer inactive, PP1 inh inactive and CTSL1 counter inactive.
For CCN1C[C@]2(CO)CC[C@H](OC)[C@@]34C5C[C@H]6[C@H](OC)C5[C@](O)(C[C@H]6OC)[C@@](O)(C(OC)C23)[C@@H]14 (stereo partly specified) the results were Myeloid diff 2 inactive, PP5 primary inactive, HCV core dimer inactive, NadD inh inactive, PP1 inh inactive and CTSL1 counter inactive.
`Cc1ccc2nsnc2c1-n1c(C)nc2ccccc2c1=O` gave Myeloid diff 2 active, PP5 primary inactive, HCV core dimer inactive, NadD inh inactive, PP1 inh inactive and CTSL1 counter inactive.
For CN1CCCC1c1ccc(=O)[nH]c1 (stereo unspecified) the results were Myeloid diff 2 inactive and NadD inh inactive.
Screening CCOCC1(CCc2ccccc2)C(=O)NC(=S)NC1=O returned Myeloid diff 2 inactive and NadD inh inactive.
`Cc1ccc(CC(=O)N2CCN(C)CC2)cc1` gave Myeloid diff 2 inactive, PP5 primary inactive, HCV core dimer inactive, NadD inh inactive, PP1 inh inactive and CTSL1 counter inactive.
Screening O=C(NN=Cc1ccc(N(CCCl)CCCl)cc1)c1cc(=O)[nH]c(=O)[nH]1 returned Myeloid diff 2 inactive and NadD inh inactive.
For O=C1NC(=O)N(c2ccccc2)C(=O)/C1=C/c1ccoc1 the results were Myeloid diff 2 inactive, PP5 primary inactive, HCV core dimer inactive, NadD inh inactive, PP1 inh inactive and CTSL1 counter inactive.
For CC(C)c1ccc(-n2c(O)c(C=NCCN3CCNCC3)c(=O)[nH]c2=S)cc1 the results were Myeloid diff 2 active, PP5 primary inactive, HCV core dimer inactive, NadD inh inactive, PP1 inh inactive and CTSL1 counter inactive.
C[CH2][Hg][S]c1ccccc1C(=O)O was read as Myeloid diff 2 active, PP5 primary inactive, HCV core dimer inactive, NadD inh inactive, PP1 inh inactive and CTSL1 counter inactive.
Screening COc1ccc(-n2c(/C=C/c3ccc(O)c(OC)c3)nc3ccccc3c2=O)cc1 returned Myeloid diff 2 active, PP5 primary inactive, HCV core dimer inactive, NadD inh inactive, PP1 inh inactive and CTSL1 counter inactive.
Screening COC(=O)c1nc(-c2ccc3c(n2)C(=O)C(N)=C(OC)C3=O)c(N)c(-c2ccc(OC)c(OC)c2O)c1C returned Myeloid diff 2 inactive, PP5 primary inactive, HCV core dimer inactive, NadD inh inactive, PP1 inh inactive and CTSL1 counter 110.
O=C(c1ccc2nc(-c3ccco3)c(-c3ccco3)nc2c1)N1CCC2(CC1)OCCO2 was read as Myeloid diff 2 inactive, PP5 primary inactive, HCV core dimer inactive, NadD inh inactive, PP1 inh inactive and CTSL1 counter 17.
COC(=O)C1=C(c2ccc(OC(F)(F)F)cc2)C[C@@H]2CC[C@H]1N2C(=O)NC1Cc2ccccc2C1 was read as Myeloid diff 2 inactive, PP5 primary inactive, NadD inh inactive and PP1 inh inactive.
